Test results: ChEMBL document CHEMBL4118021, “Studies of TAK1-centered polypharmacology with novel covalent TAK1 inhibitors” (Bioorg Med Chem, 2017)
Blank lines part the entries; values can stand above or below the molecule they belong to. The source made the active and inactive calls. The rule behind the calls is not given here.

Columns and labels:
Type in all cases: cell-based
[1] = target: 14-3-3 protein theta (Homo sapiens) (UniProt P27348); experiment: Binding affinity to YWHAQ in human NCI-H23 cells at 1 uM by mass spectrometry based pull down assay
[2] = target: Y-box-binding protein 1 (Homo sapiens) (UniProt P67809); experiment: Binding affinity to YBX1 in human NCI-H23 cells at 1 uM by mass spectrometry based pull down assay
[3] = target: Mitogen-activated protein kinase kinase kinase 20 (Homo sapiens) (UniProt Q9NYL2); experiment: Binding affinity to ZAK in human NCI-H23 cells at 1 uM by mass spectrometry based pull down assay
[4] = target: T1, 80S Ribosome (Homo sapiens) (UniProt P08865+P42677+P62753+P15880+P23396+P61247+P62701+P22090+P46782+P62081+P62241+P46781+P46783+P62280+P25398+P62277+P62263+P62841+P62244+P62249+P08708+P62269+P39019+P60866+P63220+P62266+P62847+P62851+P62854+P62979+P62857+P62273+P62861+P39023+P36578+P46777+Q02878+P18124+P62424+P62917+P32969+P27635+P62906+P62913+P30050+P26373+P40429+P50914+P61313+P18621+Q07020+Q02543+P84098+P46778+P35268+P62829+P62750+P83731+P61254+P61353+P46776+P46779+P47914+P62888+P62899+P62910+P49207+P42766+P18077+Q9Y3U8+P83881+P61927+P61513+P63173+P62891+P62945+P05388+P05386); experiment: Binding affinity to RPLP1 in human NCI-H23 cells at 1 uM by mass spectrometry based pull down assay
[5] = target: Protein arginine N-methyltransferase 5 (Homo sapiens) (UniProt O14744); experiment: Binding affinity to PRMT5 in human NCI-H23 cells at 1 uM by mass spectrometry based pull down assay
[6] = target: Thymidylate kinase (Homo sapiens) (UniProt P23919); experiment: Binding affinity to DTYMK in human NCI-H23 cells at 1 uM by mass spectrometry based pull down assay
[7] = target: Arginine--tRNA ligase, cytoplasmic (Homo sapiens) (UniProt P54136); experiment: Binding affinity to RARS in human NCI-H23 cells at 1 uM by mass spectrometry based pull down assay
[8] = target: Glyoxylate reductase/hydroxypyruvate reductase (Homo sapiens) (UniProt Q9UBQ7); experiment: Binding affinity to GRHPR in human NCI-H23 cells at 1 uM by mass spectrometry based pull down assay
[9] = target: Sarcoplasmic/endoplasmic reticulum calcium ATPase 2 (Homo sapiens) (UniProt P16615); experiment: Binding affinity to ATP2A2 in human NCI-H23 cells at 1 uM by mass spectrometry based pull down assay
[10] = target: Ribosomal protein S6 kinase alpha-3 (Homo sapiens) (UniProt P51812); experiment: Binding affinity to RPS6KA3 in human NCI-H23 cells at 1 uM by mass spectrometry based pull down assay
[11] = target: Trifunctional purine biosynthetic protein adenosine-3 (Homo sapiens) (UniProt P22102); experiment: Binding affinity to GART in human NCI-H23 cells at 1 uM by mass spectrometry based pull down assay
[12] = target: Cyclin-G-associated kinase (Homo sapiens) (UniProt O14976); experiment: Binding affinity to GAK in human NCI-H23 cells at 1 uM by mass spectrometry based pull down assay
[13] = target: Mitogen-activated protein kinase 3 (Homo sapiens) (UniProt P27361); experiment: Binding affinity to MAPK3 in human NCI-H23 cells at 1 uM by mass spectrometry based pull down assay
[14] = target: Medium-chain specific acyl-CoA dehydrogenase, mitochondrial (Homo sapiens) (UniProt P11310); experiment: Binding affinity to ACADM in human NCI-H358 cells at 1 uM by mass spectrometry based pull down assay
Outline: (§1)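 NCI-H23 or NCI-H358 cells were grown and lysed. Lysates were incubated overnight at 4 °C with 1 μM biotinylated covalent probe or DMSO, then pulled down on streptavidin beads. Proteins were run on polyacrylamide gels and stained with Coomassie. Bands were excised, digested and identified by mass spectrometry.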

[15] = target: E3 ubiquitin-protein ligase HUWE1 (Homo sapiens) (UniProt Q7Z6Z7); experiment: Binding affinity to HUWE1 in human NCI-H358 cells at 1 uM by mass spectrometry based pull down assay
[16] = target: Peroxiredoxin-6 (Homo sapiens) (UniProt P30041); experiment: Binding affinity to PRDX6 in human NCI-H358 cells at 1 uM by mass spectrometry based pull down assay
NCI-H358 = experiment: Binding affinity to PSMA7 in human NCI-H358 cells at 1 uM by mass spectrometry based pull down assay
[17] = target: RuvB-like 2 (Homo sapiens) (UniProt Q9Y230); experiment: Binding affinity to RUVBL2 in human NCI-H358 cells at 1 uM by mass spectrometry based pull down assay
[18] = target: AH receptor-interacting protein (Homo sapiens) (UniProt O00170); experiment: Binding affinity to AIP in human NCI-H358 cells at 1 uM by mass spectrometry based pull down assay; outline: as §1
[19] = target: Cyclin-dependent kinase 4 (Homo sapiens) (UniProt P11802); experiment: Binding affinity to CDK4 in human NCI-H358 cells at 1 uM by mass spectrometry based pull down assay
[20] = target: T1, 80S Ribosome (Homo sapiens); experiment: Binding affinity to RPL19 in human NCI-H358 cells at 1 uM by mass spectrometry based pull down assay
[21] = target: Splicing factor 3B subunit 3 (Homo sapiens) (UniProt Q15393); experiment: Binding affinity to SF3B3 in human NCI-H358 cells at 1 uM by mass spectrometry based pull down assay
[22] = target: Fructose-bisphosphate aldolase C (Homo sapiens) (UniProt P09972); experiment: Binding affinity to ALDOC in human NCI-H358 cells at 1 uM by mass spectrometry based pull down assay
[23] = target: 5'-AMP-activated protein kinase subunit gamma-1 (Homo sapiens) (UniProt P54619); experiment: Binding affinity to PRKAG1 in human NCI-H358 cells at 1 uM by mass spectrometry based pull down assay
[24] = target: Mitochondrial import inner membrane translocase subunit TIM50 (Homo sapiens) (UniProt Q3ZCQ8); experiment: Binding affinity to TIMM50 in human NCI-H358 cells at 1 uM by mass spectrometry based pull down assay
[25] = target: ATP synthase F(1) complex subunit gamma, mitochondrial (Homo sapiens) (UniProt P36542); experiment: Binding affinity to ATP5C1 in human NCI-H358 cells at 1 uM by mass spectrometry based pull down assay
[26] = target: Protein disulfide-isomerase (Homo sapiens) (UniProt P07237); experiment: Binding affinity to P4HB in human NCI-H358 cells at 1 uM by mass spectrometry based pull down assay
[27] = target: Ribosomal protein S6 kinase alpha-3 (Homo sapiens) (UniProt P51812); experiment: Inhibition of RSK2 domain2 in human SKCO1 cells at 1 uM after 4 hrs using biotin labeled DLKPSNILYVDESGNPESIR probe by mass-spectrometric analysis relative to control

Ribosomal protein S6 kinase alpha-3 (Homo sapiens), sequence (P51812 whole entry, the tested form may be a part): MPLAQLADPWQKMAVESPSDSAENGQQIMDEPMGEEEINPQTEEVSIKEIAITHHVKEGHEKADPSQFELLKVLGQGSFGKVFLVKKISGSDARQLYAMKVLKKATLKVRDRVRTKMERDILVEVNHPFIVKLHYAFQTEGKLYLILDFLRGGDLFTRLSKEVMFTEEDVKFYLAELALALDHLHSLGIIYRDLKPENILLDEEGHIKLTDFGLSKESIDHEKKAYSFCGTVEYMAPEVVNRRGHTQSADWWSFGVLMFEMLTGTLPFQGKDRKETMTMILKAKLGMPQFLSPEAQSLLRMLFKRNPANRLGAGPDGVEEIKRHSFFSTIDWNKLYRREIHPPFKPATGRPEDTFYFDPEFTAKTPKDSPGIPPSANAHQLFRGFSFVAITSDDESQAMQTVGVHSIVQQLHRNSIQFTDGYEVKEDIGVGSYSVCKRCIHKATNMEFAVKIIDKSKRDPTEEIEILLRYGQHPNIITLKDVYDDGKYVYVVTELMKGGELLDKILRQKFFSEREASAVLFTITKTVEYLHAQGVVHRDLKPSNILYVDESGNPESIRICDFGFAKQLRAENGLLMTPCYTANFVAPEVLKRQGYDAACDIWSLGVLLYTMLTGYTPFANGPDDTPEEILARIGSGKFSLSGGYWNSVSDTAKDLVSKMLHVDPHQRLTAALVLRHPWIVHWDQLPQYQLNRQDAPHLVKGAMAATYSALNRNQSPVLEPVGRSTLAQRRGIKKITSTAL
Medium-chain specific acyl-CoA dehydrogenase, mitochondrial (Homo sapiens), sequence (P11310 whole entry): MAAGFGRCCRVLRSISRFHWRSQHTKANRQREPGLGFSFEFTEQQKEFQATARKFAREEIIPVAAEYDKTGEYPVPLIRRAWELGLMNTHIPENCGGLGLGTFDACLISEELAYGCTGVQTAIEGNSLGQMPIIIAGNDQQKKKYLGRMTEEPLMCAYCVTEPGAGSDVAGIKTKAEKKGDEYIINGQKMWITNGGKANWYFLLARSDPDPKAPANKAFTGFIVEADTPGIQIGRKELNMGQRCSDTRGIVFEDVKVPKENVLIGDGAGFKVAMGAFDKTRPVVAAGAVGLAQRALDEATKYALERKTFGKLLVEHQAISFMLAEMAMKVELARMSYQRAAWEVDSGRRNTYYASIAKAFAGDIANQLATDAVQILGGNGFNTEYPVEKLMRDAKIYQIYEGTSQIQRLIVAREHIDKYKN
Protein arginine N-methyltransferase 5 (Homo sapiens), sequence (O14744 whole entry): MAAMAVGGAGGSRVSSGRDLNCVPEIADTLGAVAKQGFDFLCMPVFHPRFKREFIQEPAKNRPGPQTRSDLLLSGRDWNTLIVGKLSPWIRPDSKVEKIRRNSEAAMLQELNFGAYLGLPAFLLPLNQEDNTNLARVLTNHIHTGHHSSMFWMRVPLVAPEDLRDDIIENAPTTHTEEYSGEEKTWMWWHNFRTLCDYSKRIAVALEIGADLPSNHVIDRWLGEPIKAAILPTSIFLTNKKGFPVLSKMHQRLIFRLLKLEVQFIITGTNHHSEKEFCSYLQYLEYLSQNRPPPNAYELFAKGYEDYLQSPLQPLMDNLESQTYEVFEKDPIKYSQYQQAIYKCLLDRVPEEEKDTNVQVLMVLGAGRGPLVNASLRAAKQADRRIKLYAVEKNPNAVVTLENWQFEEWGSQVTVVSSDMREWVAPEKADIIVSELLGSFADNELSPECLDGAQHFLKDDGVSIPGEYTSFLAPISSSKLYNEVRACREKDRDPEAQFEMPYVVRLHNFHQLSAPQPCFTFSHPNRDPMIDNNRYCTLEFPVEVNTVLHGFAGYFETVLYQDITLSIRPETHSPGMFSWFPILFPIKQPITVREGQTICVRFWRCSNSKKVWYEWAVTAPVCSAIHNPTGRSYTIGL
Mitogen-activated protein kinase kinase kinase 20 (Homo sapiens), sequence (Q9NYL2 2-800 limits assumed): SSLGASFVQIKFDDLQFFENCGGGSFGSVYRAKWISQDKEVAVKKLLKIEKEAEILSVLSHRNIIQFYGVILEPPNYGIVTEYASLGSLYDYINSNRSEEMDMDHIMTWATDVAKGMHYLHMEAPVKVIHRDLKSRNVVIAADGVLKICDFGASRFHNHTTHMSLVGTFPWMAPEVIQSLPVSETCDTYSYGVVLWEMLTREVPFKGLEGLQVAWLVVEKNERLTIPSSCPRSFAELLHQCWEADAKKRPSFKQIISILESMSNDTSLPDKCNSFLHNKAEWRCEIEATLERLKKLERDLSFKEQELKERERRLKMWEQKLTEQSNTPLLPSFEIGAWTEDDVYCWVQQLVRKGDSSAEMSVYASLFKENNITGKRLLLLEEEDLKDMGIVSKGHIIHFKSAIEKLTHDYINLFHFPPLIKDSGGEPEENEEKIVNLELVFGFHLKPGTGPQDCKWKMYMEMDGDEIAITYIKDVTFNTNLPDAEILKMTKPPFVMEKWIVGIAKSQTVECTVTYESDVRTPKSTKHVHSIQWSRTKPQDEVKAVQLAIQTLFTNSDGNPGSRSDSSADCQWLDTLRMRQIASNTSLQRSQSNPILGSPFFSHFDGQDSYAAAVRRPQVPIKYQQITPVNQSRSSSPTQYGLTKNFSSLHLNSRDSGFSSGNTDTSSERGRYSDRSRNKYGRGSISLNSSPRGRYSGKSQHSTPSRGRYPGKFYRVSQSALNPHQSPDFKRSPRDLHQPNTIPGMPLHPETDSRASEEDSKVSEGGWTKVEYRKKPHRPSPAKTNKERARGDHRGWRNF
Mitogen-activated protein kinase 3 (Homo sapiens), sequence (P27361 whole entry): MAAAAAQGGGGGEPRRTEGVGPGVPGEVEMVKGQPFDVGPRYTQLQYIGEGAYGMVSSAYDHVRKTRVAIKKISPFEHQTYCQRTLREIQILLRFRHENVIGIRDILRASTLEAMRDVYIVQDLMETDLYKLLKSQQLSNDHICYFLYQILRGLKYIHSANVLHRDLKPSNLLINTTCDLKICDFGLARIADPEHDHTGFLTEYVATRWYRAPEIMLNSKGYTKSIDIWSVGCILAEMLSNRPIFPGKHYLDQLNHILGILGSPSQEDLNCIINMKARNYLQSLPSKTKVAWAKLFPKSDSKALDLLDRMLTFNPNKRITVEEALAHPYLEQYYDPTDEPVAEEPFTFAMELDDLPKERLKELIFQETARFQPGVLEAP
Mitochondrial import inner membrane translocase subunit TIM50 (Homo sapiens), sequence (Q3ZCQ8 whole entry): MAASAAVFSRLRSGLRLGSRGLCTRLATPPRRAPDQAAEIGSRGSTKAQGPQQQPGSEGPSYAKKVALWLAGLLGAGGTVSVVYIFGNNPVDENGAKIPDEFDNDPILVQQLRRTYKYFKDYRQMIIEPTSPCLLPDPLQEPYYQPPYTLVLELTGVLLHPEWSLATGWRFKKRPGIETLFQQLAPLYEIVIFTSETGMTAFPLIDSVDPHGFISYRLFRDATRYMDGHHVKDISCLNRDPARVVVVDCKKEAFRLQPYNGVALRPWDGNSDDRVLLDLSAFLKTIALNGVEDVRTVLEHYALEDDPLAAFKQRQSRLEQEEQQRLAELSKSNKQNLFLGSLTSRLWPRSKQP
Thymidylate kinase (Homo sapiens), sequence (P23919 whole entry): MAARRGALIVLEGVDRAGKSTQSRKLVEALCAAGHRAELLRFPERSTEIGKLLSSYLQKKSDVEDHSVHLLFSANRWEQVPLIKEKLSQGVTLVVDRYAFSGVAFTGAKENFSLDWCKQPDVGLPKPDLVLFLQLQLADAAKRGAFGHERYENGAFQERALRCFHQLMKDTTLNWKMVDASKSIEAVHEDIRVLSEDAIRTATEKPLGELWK
Arginine--tRNA ligase, cytoplasmic (Homo sapiens), sequence (P54136 whole entry): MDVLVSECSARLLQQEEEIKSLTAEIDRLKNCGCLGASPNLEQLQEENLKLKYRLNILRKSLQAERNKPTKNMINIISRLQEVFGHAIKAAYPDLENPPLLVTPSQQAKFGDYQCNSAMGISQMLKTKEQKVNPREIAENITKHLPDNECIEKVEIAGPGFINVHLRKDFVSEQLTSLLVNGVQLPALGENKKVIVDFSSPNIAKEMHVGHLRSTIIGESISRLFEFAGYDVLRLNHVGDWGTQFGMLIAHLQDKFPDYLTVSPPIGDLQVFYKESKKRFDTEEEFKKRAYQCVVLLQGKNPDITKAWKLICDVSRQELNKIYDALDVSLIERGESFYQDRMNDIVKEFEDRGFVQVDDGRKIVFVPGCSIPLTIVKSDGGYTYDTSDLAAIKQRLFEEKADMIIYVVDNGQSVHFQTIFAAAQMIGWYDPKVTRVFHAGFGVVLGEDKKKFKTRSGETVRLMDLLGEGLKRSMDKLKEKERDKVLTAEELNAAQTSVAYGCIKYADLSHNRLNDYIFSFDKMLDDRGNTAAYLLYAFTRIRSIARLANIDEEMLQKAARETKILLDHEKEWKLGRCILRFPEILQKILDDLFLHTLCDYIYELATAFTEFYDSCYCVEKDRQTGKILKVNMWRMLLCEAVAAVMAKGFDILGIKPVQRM
ATP synthase F(1) complex subunit gamma, mitochondrial (Homo sapiens), sequence (P36542 whole entry, one chain of several): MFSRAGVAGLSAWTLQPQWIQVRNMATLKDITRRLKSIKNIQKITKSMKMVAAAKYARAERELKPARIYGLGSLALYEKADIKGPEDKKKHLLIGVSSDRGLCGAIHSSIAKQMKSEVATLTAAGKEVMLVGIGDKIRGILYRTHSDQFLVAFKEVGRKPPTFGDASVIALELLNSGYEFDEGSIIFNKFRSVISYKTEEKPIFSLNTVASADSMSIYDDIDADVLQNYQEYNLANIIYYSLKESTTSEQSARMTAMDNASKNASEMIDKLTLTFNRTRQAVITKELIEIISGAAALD
RuvB-like 2 (Homo sapiens), sequence (Q9Y230 whole entry): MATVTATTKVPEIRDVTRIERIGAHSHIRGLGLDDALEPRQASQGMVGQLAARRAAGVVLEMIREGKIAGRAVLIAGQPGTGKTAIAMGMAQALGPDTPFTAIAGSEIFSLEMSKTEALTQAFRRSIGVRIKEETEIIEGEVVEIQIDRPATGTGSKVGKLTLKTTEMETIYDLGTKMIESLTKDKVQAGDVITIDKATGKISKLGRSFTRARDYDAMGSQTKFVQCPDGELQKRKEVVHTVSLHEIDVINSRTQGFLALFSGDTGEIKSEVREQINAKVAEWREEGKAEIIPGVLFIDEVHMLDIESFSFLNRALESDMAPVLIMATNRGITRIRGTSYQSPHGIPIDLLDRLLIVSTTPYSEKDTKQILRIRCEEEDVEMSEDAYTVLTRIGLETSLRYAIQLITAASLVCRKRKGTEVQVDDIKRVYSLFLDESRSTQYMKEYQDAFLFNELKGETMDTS

- Activity [1]: Active
- Activity [2]: Active
- Activity [3]: Active
- Activity [4]: Active
- Activity [5]: Active
- Activity [6]: Active
- Activity [7]: Active
- Activity [8]: Active
- Activity [9]: Active
- Activity [10]: Active
- Activity [11]: Active
- Activity [12]: Active
- Activity [13]: Active
- Activity [14]: Active
- Activity [15]: Active
- Activity [16]: Active
- Activity [17]: Active
- Activity [18]: Active
- Activity [19]: Active
- Activity [20]: Active
- Activity [21]: Active
- Activity [22]: Active
- Activity [23]: Active
- Activity [24]: Active
- Activity [25]: Active
- Activity [26]: Active
SMILES: C=CC(=O)Nc1ccccc1Nc1nc(Nc2ccc(N3CCN(CCOCCOCCOCCNC(=O)CCCC[C@@H]4SC[C@@H]5NC(=O)N[C@@H]54)CC3)cc2)ncc1Cl
- Activity (NCI-H358): Active

SMILES: C=CC(=O)Nc1ccccc1Oc1nc(Nc2cnn(CCOC)c2)ncc1Cl
- inhibition [27]: -9.3%
